Assay results gathered from unrelated publications.
Each line is one published result; the experiments were not run side by side.
Target: Tyrosine-protein kinase Fgr (FGR, Homo sapiens, UniProt P09769)

SMILES	read-out	mode	technique	tested at	measurement	value
CC(C)CC(=O)N1CCc2nc(-c3ccc(Br)cc3)nc(N(C)Cc3ccccc3)c2C1	cell-free assay		competition with immobilised ligand	0.1 µM	remaining binding	99%
CNC(=O)c1cc2c(Oc3ccc(NC(=O)C4(C(=O)Nc5ccc(F)cc5)CC4)cc3)ccnc2cc1OC	enzyme activity	inhibitor	radiometric	1 µM	inhibition	79%
O=C(Nc1cnn(-c2csc(C(=O)NC3COC3)c2)c1)Nc1ccccc1Cl	enzyme activity	inhibitor		5 µM	remaining activity	90%
O=C(Nc1cccnn1)N1CC(C/C=C/c2cncc(Oc3ccc(C(F)(F)F)cn3)n2)C1	cell-free assay		competition with immobilised ligand	1 µM	remaining binding	100%
Cn1c2c(Cl)c(Cl)ccc2c2cc(N)[nH]c(=O)c21	thermal stability		DSF	10 µM	ΔTm	0 °C
CC(C)(O)c1cncc(-c2nc3ccc(F)cc3n2C2CC2)c1	cell-free assay		competition with immobilised ligand	1 µM	remaining binding	100%
CCC1(CC)NC(=O)c2c(c3ccc(Cl)c(Cl)c3n2C)C1C#N (stereo not shown)	thermal stability		DSF	10 µM	ΔTm	0 °C
Cc1cnc(NC2CCOCC2)nc1-n1cnc(C(=O)NC(CN)c2cc(F)cc(Cl)c2)c1 (stereo not shown)	enzyme activity	inhibitor	radiometric	1 µM	remaining activity	97%
Cn1c2c(c3ccc(Cl)c(Cl)c31)C(C#N)C1(CCCC1)NC2=O (stereo not shown)	thermal stability		DSF	10 µM	ΔTm	-0.2 °C
FC(F)(F)c1ccc2c(c1)nc(-c1cccnc1)n2C1CC1	cell-free assay		competition with immobilised ligand	1 µM	remaining binding	100%
N#CCCc1ccc2c(c1)-c1[nH]c3ccc([N+](=O)[O-])cc3c1CC(=O)N2	cell-free assay			0.5 µM	remaining signal	31%
Cc1cc(NC(=O)c2cccc3cc(-c4cccc5[nH]nc(N)c45)ccc23)ccc1F	enzyme activity	inhibitor		0.1 µM	activity vs control	110%
COc1cc2ncnc(Nc3ccc(Oc4ccccc4)c(C)c3C)c2cc1OC	enzyme activity	inhibitor		1 µM	inhibition	93%
CNC(=O)c1cc(Oc2ccc(NC(=O)Nc3ccc(Cl)c(C(F)(F)F)c3)cc2)ccn1	enzyme activity	inhibitor		0.3 µM	inhibition	10%
CC(C)(O)[C@H]1CC[C@H](Nc2ccc3ncc(-c4cccc(C(F)(F)F)c4)n3n2)CC1	enzyme activity	inhibitor		1 µM	remaining activity	36.8%
CCN1CCC2(CC1)NC(=O)c1c(c3ccc(Cl)c(Cl)c3n1C)C2C#N (racemic)	thermal stability		DSF	10 µM	ΔTm	-0.1 °C
Cc1ccc(NC(=O)c2ccc(CN3CCN(C)CC3)cc2)cc1Nc1nc(-c2cccnc2)cs1	cell-free assay			0.5 µM	remaining signal	43.6%
CCN(CC)CCNC(=O)c1c(C)[nH]c(/C=C2\C(=O)Nc3ccc(F)cc32)c1C	enzyme activity	inhibitor		10 µM	inhibition	97%
Cn1c2c(Cl)c(Cl)ccc2c2cc[nH]c(=O)c21	thermal stability		DSF	10 µM	ΔTm	-0.4 °C
Nc1ncnc2occ(-c3ccc(NC(=O)Nc4cc(C(F)(F)F)ccc4F)cc3)c12	cell-free assay	inhibitor		20 µM	remaining signal	5.2%
C[C@H](NC(=O)c1cnc2n1[C@](C)(Cc1ccc(C#N)cc1)C(=O)N2c1cc(Cl)c(F)c(Cl)c1)C(=O)NC1(c2ccccn2)CC1	cell-free assay		competition with immobilised ligand	1 µM	remaining binding	100%
Cc1ccc(C(=O)Nc2ccc(CN3CCN(C)CC3)c(C(F)(F)F)c2)cc1C#Cc1cnc2cccnn12	enzyme activity			23.5 nM	remaining activity	10%
CN(C)C(=O)Cn1cc(-c2nc(C3(c4ccc(-c5cnc(N)nc5)cc4)CC3)no2)cn1	cell-free assay		competition with immobilised ligand	1 µM	remaining binding	100%
CC(C)(C)c1nc(-c2cccc(NS(=O)(=O)c3c(F)cccc3F)c2F)c(-c2ccnc(N)n2)s1	enzyme activity	inhibitor	radiometric	1 µM	remaining activity	60%
O=S(=O)(NC1CCC(c2cc(F)ccc2F)(S(=O)(=O)c2ccc(Cl)cc2)CC1)C(F)(F)F (stereo not shown)	cell-free assay		competition with immobilised ligand	1 µM	remaining binding	99%
CC/C(=N\NC(=O)NCc1cccc(O)c1)c1ccc(O)c(C)c1O	enzyme activity	inhibitor		0.1 µM	inhibition	1.1%
Cn1c2c(c3ccc(Cl)c(Cl)c31)C(C#N)C1(CCOCC1)NC2=O (stereo not shown)	thermal stability		DSF	10 µM	ΔTm	0 °C
O=C(O)c1cc(-c2ccc(C3CCNCC3)cc2)c2ccc(-c3ccc(C(F)(F)F)cc3)cc2c1	cell-free assay		competition with immobilised ligand	1 µM	remaining binding	100%
